The experiment concerns the target Transitional endoplasmic reticulum ATPase (Homo sapiens) (UniProt P55072). Put plainly: p97 ATPase inhibitors, retest, confirmation, biochemical (AID 1517).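 Note: 0% = DMSO wells and 100% = wells lacking p97 protein.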 The following applies: recombinant p97 ATPase, Kinase-Glo ATP luminescence; at 8 µM; stronger effect = higher value. A digest of the protocol:
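system = recombinant p97 ATPase | medium = Tris/MgCl2/EDTA/DTT buffer, pH 8.0 | compound dosing = one dose, 8 µM nominal final | timing = 30 min preincubation at 25 °C plus 3 h with ATP | measured by = Kinase-Glo luminescence | evaluation = percent ATPase inhibition | controls = DMSO and no-p97 controls | repeats = triplicate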
For orientation: In Kinase-Glo more light means more ATP remaining.

The list shows a part of the results. Active and inactive are the calls of the source.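 Rule for the calls: active = percent inhibition of p97 ATPase above a set limit, the primary screen's mean plus 3 SD (cut at about 15% in these data); inactive = the rest.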

Transitional endoplasmic reticulum ATPase (Homo sapiens), sequence (P55072 whole entry, looked up): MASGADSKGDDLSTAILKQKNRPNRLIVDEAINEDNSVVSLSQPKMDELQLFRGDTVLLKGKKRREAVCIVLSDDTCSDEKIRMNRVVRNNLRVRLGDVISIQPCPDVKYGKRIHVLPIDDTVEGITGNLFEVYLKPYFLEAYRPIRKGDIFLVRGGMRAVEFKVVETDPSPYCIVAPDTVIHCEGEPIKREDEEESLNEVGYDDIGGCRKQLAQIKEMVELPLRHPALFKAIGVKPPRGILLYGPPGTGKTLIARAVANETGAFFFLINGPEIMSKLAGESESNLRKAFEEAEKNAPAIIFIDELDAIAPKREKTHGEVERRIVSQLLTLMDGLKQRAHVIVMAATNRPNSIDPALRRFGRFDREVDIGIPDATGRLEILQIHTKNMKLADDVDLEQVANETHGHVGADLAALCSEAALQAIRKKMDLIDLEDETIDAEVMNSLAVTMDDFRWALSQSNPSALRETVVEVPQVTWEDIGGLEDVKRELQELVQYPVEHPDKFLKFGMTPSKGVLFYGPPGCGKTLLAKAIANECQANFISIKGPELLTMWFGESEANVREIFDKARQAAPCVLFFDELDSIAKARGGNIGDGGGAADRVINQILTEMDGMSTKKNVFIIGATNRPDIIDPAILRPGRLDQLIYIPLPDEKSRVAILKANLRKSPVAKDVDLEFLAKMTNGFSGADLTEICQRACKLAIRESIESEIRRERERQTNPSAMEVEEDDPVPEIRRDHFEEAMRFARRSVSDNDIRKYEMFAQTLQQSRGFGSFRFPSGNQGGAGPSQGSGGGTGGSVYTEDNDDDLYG

As usually defined, the inhibition is the percentage by which the read-out fell short of the control. Turning to `O=c1[nH]c(CN2CC=C(c3ccccc3)CC2)nc2scc(-c3cccs3)c12`, the inhibition is 10.8% (inactive).
